Experimental data: ChEMBL document CHEMBL3997832, “Development of MBRI-001, a deuterium-substituted plinabulin derivative as a potent anti-cancer agent” (Bioorg Med Chem Lett, 2017)

What was measured:
[1] = AUClast in Wistar rat at 5 mg/kg, iv; format: ADME, organism-based; parameters: dose 5 mg/kg, route intravenous, time 0 - last; conditions: in vivo
Summary of the method: (§1)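 Wistar rats, single intravenous dose of 5 mg·kg⁻¹, n=5; plasma concentration–time profile sampled, mean ± SD. Parameters (ke, t1/2, Tmax, Cmax, AUClast, AUC0–∞, Vz, CL, MRT) derived from the plasma curve.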

[2] = Metabolic stability in rat plasma assessed as esterase-mediated amide bond hydrolysis at 1 uM measured up to 100 mins by LC-MS/MS analysis; format: ADME; conditions: isolated protein
[3] = Cmax in Wistar rat at 5 mg/kg, iv; format: ADME, organism-based; parameters: dose 5 mg/kg, route intravenous; conditions: in vivo; summary of the method: as §1
[4] = Observed AUC (0 to infinity) in Wistar rat at 5 mg/kg, iv; format: ADME, organism-based; parameters: dose 5 mg/kg, time infinity, route intravenous; conditions: in vivo; summary of the method: as §1
NCI-H446 = experiment: Cytotoxicity against human NCI-H446 cells assessed as decrease in cell viability after 72 hrs by MTT assay; format: functional, cell-based; conditions: NCI-H446, 72 h
[5] = Drug uptake in tumor of nude mouse xenografted with human NCI-H460 cells at 6 mg/kg, iv administered every 2 days for 21 days; format: ADME, organism-based, Neoplasm; conditions: read-out: Drug uptake
Summary of the method: (§2)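 Nude mice bearing NCI-H460 xenografts given compound intravenously at 3, 6 or 12 mg/kg every two days for 21 days. Concentration in excised tumor tissue measured at end of treatment, expressed as ng/g.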

[6] = Metabolic stability in rat liver microsomes assessed as esterase-mediated amide bond hydrolysis at 2 uM measured up to 150 mins by LC-MS/MS analysis; format: ADME; conditions: 2.5 h
[7] = MRTlast in Wistar rat at 5 mg/kg, iv; format: ADME, organism-based; conditions: in vivo; summary of the method: as §1
Jurkat = experiment: Cytotoxicity against human Jurkat cells assessed as decrease in cell viability after 72 hrs by MTT assay; format: functional, cell-based
[8] = Observed clearance in Wistar rat at 5 mg/kg, iv; format: ADME, organism-based; conditions: in vivo; summary of the method: as §1
NCI-H460 [9] = experiment: Antitumor activity against human NCI-H460 cells xenografted in nude mouse assessed as tumor growth inhibition at 6 mg/kg, iv administered every 2 days for 21 days relative to vehicle-treated control; format: functional; conditions: read-out: TGI
Summary of the method: (§3)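 NCI-H460 xenografts in nude mice, dosed intravenously at 3, 6 or 12 mg/kg every two days for 21 consecutive days (Q3D7); docetaxel 10 mg/kg as positive control. Tumor volumes followed, tumors excised and weighed at end of dosing; inhibitory rate calculated versus vehicle group; mean ± SD.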

NCI-H460 [10] = experiment: Antitumor activity against human NCI-H460 cells xenografted in nude mouse assessed as tumor growth inhibition at 12 mg/kg, iv administered every 2 days for 21 days relative to vehicle-treated control; format: functional; conditions: read-out: TGI; summary of the method: as §3
[11] = Elimination rate constant in Wistar rat at 5 mg/kg, iv; format: ADME, organism-based; conditions: in vivo; summary of the method: as §1
[12] = Tmax in Wistar rat at 5 mg/kg, iv; format: ADME, organism-based; conditions: in vivo; summary of the method: as §1
[13] = Drug uptake in tumor of nude mouse xenografted with human NCI-H460 cells at 12 mg/kg, iv administered every 2 days for 21 days; format: ADME, organism-based, Neoplasm; conditions: read-out: Drug uptake; summary of the method: as §2
[14] = Half life in Wistar rat at 5 mg/kg, iv; format: ADME, organism-based; conditions: in vivo; summary of the method: as §1
Mus musculus [15] = experiment: Toxicity in nude mouse xenografted with human NCI-H460 cells assessed as decrease in body weight at 3 to 12 mg/kg, iv administered every 2 days for 21 days; format: organism-based; conditions: in vivo
Summary of the method: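 Nude mice bearing NCI-H460 xenografts dosed intravenously at 3, 6 or 12 mg/kg every two days for 21 days (Q3D7). Body weights recorded over the dosing period; mean ± SD.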

[16] = Observed apparent volume of distribution in Wistar rat at 5 mg/kg, iv; format: ADME, organism-based; conditions: in vivo, read-out: Vz; summary of the method: as §1
NCI-H460 [17] = experiment: Antitumor activity against human NCI-H460 cells xenografted in nude mouse assessed as tumor growth inhibition at 3 mg/kg, iv administered every 2 days for 21 days relative to vehicle-treated control; format: functional; conditions: read-out: TGI; summary of the method: as §3
[18] = Drug uptake in tumor of nude mouse xenografted with human NCI-H460 cells at 3 mg/kg, iv administered every 2 days for 21 days; format: ADME, organism-based, Neoplasm; conditions: read-out: Drug uptake; summary of the method: as §2
NCI-H460 [19] = experiment: Cytotoxicity against human NCI-H460 cells assessed as decrease in cell viability after 72 hrs by MTT assay; format: functional, cell-based; conditions: NCI-H460, 72 h
NCI-H460 [20] = experiment: Antitumor activity against human NCI-H460 cells xenografted in nude mouse assessed as tumor growth inhibition at 10 mg/kg, iv administered every 2 days for 21 days relative to vehicle-treated control; format: functional; conditions: read-out: TGI
Summary of the method: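 Nude mice bearing human NCI-H460 lung carcinoma xenografts, dosed by intravenous injection every two days for 21 consecutive days (legend states Q3D7), alongside vehicle controls. Tumor volumes were followed over the dosing period. At the end, tumors were excised and weighed, and inhibitory rates were calculated relative to vehicle. Data given as mean ± SD.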

Mus musculus [21] = experiment: Toxicity in nude mouse xenografted with human NCI-H460 cells assessed as decrease in body weight at 10 mg/kg, iv administered every 2 days for 21 days; format: organism-based; parameters: scale not given: the % may be the effect or the level left; conditions: in vivo
Summary of the method: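 NCI-H460 lung carcinoma xenografts in nude mice, with intravenous injection every two days over 21 consecutive days (legend: Q3D7). Body weights were recorded across the administration period as a toxicity read-out. Data given as mean ± SD.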

NCI-H460 [22] = experiment: Antitumor activity against human NCI-H460 cells xenografted in iv dosed nude mouse assessed as tumor growth inhibition administered every 2 days for 21 days; format: functional, organism-based; conditions: tested as the 2H-labelled form; summary of the method: as §3

| Compound | AUC(0-t) [1] | Stability [2] | Cmax [3] | AUC(0-inf) [4] | IC50 (NCI-H446) | Stability [6] | MRT last [7] | IC50 (Jurkat) | clearance [8] | k el [11] | Tmax [12] | half-life [14] | Vd [16] | IC50 (NCI-H460 [19]) | also measured |
| --- | --- | --- | --- | --- | --- | --- | --- | --- | --- | --- | --- | --- | --- | --- | --- |
| [2H]/C(c1nc[nH]c1C(C)(C)C)=c1/[nH]c(=O)/c(=C/c2ccccc2)[nH]c1=O | 1520 ng·h/mL | Stable | 7280 ng/mL | 1520 ng·h/mL | 22 nM | Stable | 101 min | 4.3 nM | 58.8 mL/min/kg | 0.000139 s⁻¹ | 1.2 min | 88.2 min | 7.72 L/kg | 33.2 nM | concentration at 21 days [5]: 809 ng/g; inhibition in vivo at 6 mg/kg (NCI-H460 [9]): 44.8%; inhibition in vivo at 12 mg/kg (NCI-H460 [10]): 48%; concentration at 21 days [13]: 2490 ng/g; Activity (Mus musculus [15]): Non-Toxic; inhibition in vivo at 3 mg/kg (NCI-H460 [17]): 28.8%; concentration at 21 days [18]: 316 ng/g |
| CC(=O)O[C@@]12CO[C@@H]1C[C@H](O)[C@@]1(C)C(=O)[C@H](O)C3=C(C)[C@@H](OC(=O)[C@H](O)[C@@H](NC(=O)OC(C)(C)C)c4ccccc4)C[C@@](O)([C@@H](OC(=O)c4ccccc4)[C@H]21)C3(C)C [DOCETAXEL ANHYDROUS] |  |  |  |  |  |  |  |  |  |  |  |  |  |  | inhibition in vivo at 10 mg/kg (NCI-H460 [20]): 40%; Activity (Mus musculus [21]): 18.3% |
| CC(C)(C)c1[nH]cnc1/C=c1\[nH]c(=O)/c(=C/c2ccccc2)[nH]c1=O [PLINABULIN] | 721 ng·h/mL | Stable | 5040 ng/mL | 723 ng·h/mL | 44.2 nM | Stable | 30 min | 3.3 nM | 121 mL/min/kg | 0.000189 s⁻¹ | 1.2 min | 67.8 min | 11.4 L/kg | 33.9 nM | TGI (NCI-H460 [22]): Dose-dependent effect |
